In ChEMBL document CHEMBL4813968, “Synthesis and evaluation of 3'-fluorinated 7-deazapurine nucleosides as antikinetoplastid agents” (Eur J Med Chem, 2021):

What was measured:
MRC5 = assay: Cytotoxicity against human MRC5 cells assessed as reduction in cell viability after 3 days by resazurin dye based fluorimetric analysis; settings: MRC5, 72 h
In short: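 MRC-5_SV2 cells, 1.5×10⁵ cells/mL in MEM with Earl's salts, L-glutamine, NaHCO₃ and 5% inactivated FCS, were exposed 3 days at 37 °C, 5% CO₂ to a 10-point 4-fold dilution series, final DMSO <1%. Resazurin was added for 4 h, fluorescence read at ex 550/em 590 nm, and IC₅₀ derived versus untreated and medium controls.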

Leishmania infantum = assay: Antileishmanial activity against Leishmania infantum MHOM/MA(BE)/67 infected in mouse primary peritoneal macrophages treated 2 hrs post-infection and incubated for 5 days by Giemsa staining based microscopic analysis; assay type: functional, organism-based; settings: MHOM/MA(BE)/67, Peritoneal macrophage
In short: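 Peritoneal macrophages from mice, harvested 2 days after 2% potato starch stimulation, infected after 48 h with L. infantum in supplemented RPMI-1640 with 5% FCS. Compounds were added 2 h post-infection as a 10-point 4-fold dilution series, final DMSO <1%, and incubated 5 days at 37 °C, 5% CO₂. Amastigotes per macrophage were counted after 10% Giemsa staining, and IC₅₀ was taken from % reduction versus untreated-infected controls.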

[1] = Selectivity index, ratio of EC50 for cytotoxicity against mouse primary macrophage to EC50 for antileishmanial activity against Leishmania infantum MHOM/MA(BE)/67 infected in mouse primary peritoneal macrophages; assay type: toxicity; settings: read-out: Ratio EC50
[2] = system: Trypanosoma brucei rhodesiense; assay: Antitrypanosomal activity against Trypanosoma brucei rhodesiense assessed as parasite growth inhibition; assay type: functional, organism-based
Trypanosoma cruzi = assay: Antitrypanosomal activity against Trypanosoma cruzi Tulahuen CL2 infected in human MRC5 cells assessed as inhibition of parasite growth incubated for 7 days by chlorophenol red-fl-D-galactopyranoside based spectrophotometric analysis; assay type: functional, organism-based; settings: Tulahuen CL2, MRC5, 168 h
In short: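 T. cruzi Tulahuen CL2 β-galactosidase strain was maintained on MRC-5_SV2 cells. Wells held 4×10³ cells plus 4×10⁴ parasites with a 10-point 4-fold compound series, final DMSO <1%. After 7 days at 37 °C, 5% CO₂, substrate was added and absorbance read at 540 nm after 4 h at 37 °C. IC₅₀ was taken from % reduction versus infected and uninfected controls.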

Macrophage = assay: Cytotoxicity against mouse primary macrophage cells assessed as reduction in cell viability; assay type: cell-based
In short: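 Macrophage toxicity was scored microscopically within the L. infantum assays, using cell detachment, lysis and granulation. At least 500 cells over adjacent fields were scored semi-quantitatively, and CC₅₀ was taken from % reduction in normal cells versus untreated controls.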

[3] = Selectivity index, ratio of EC50 for cytotoxicity against human MRC5 cells to EC50 for antitrypanosomal activity against Trypanosoma cruzi Tulahuen CL2 infected in human MRC5 cells; assay type: toxicity, cell-based; settings: read-out: Ratio EC50
In short: (§1)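 Selectivity index is the MRC-5 EC₅₀ divided by the parasite EC₅₀.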

[4] = system: Trypanosoma brucei brucei; assay: Antitrypanosomal activity against Trypanosoma brucei brucei assessed as parasite growth inhibition; assay type: functional, organism-based
[5] = Selectivity index, ratio of EC50 for human MRC5 cells to EC50 for antitrypanosomal activity against Trypanosoma brucei rhodesiense; assay type: toxicity; settings: read-out: Ratio EC50; in short: as §1
[6] = Selectivity index, ratio of EC50 for human MRC5 cells to EC50 for antitrypanosomal activity against Trypanosoma brucei brucei; assay type: toxicity; settings: read-out: Ratio EC50; in short: as §1

Row | Compound | EC50 (MRC5) [µM] | EC50 (Leishmania infantum) [µM] | selectivity ratio [1] | EC50 [2] [µM] | EC50 (Trypanosoma cruzi) [µM] | EC50 (Macrophage) [µM] | selectivity ratio [3] | EC50 [4] [µM] | selectivity ratio [5] | selectivity ratio [6]
1 | Nc1nc2c(ncn2[C@@H]2O[C@H](CO)[C@@H](F)[C@H]2O)c(=O)[nH]1 | 42 | 46.9 | > 1 | > 64 | 34.6 | > 64 | 1 | 42 |  | 
2 | Nc1ncnc2c1ccn2[C@@H]1O[C@H](CO)[C@@H](F)[C@H]1O | > 64 | 23.4 | > 2 | 1.47 | 9.09 | > 64 | > 7 | 22.2 | > 44 | > 2
3 | OC[C@H]1O[C@@H](n2cc(Br)c3c(O)ncnc32)[C@H](O)[C@H]1F | > 64 | > 64 |  | 1.57 | > 64 | > 64 |  | 16 | > 41 | > 4
4 | Nc1ncnc2c1c(Cl)cn2[C@@H]1O[C@H](CO)[C@@H](F)[C@H]1O | 13.8 | 0.09 | 1 | 0.031 | 0.071 | 0.13 | 194 | 0.13 | 448 | 108
5 | O=c1[nH]cnc2c1c(F)cn2[C@@H]1O[C@H](CO)[C@@H](F)[C@H]1O | > 64 | > 64 |  | > 64 | > 64 | > 64 |  | > 64 |  | 
6 | COc1ncnc2c1c(Br)cn2[C@@H]1O[C@H](CO)[C@@H](F)[C@H]1O | > 64 | > 64 |  | 51.6 | > 64 | > 64 |  | 8.64 | 1 | 7
7 | COc1nc(N)nc2c1ccn2[C@@H]1O[C@H](CO)[C@@H](F)[C@H]1O | > 64 | > 64 |  | > 64 | > 64 | > 64 |  | > 64 |  | 
8 | Nc1ncnc2c1ccn2[C@@H]1O[C@H](CO)[C@H](F)[C@H]1O | > 64 | > 64 |  | 0.0063 | > 64 | > 64 |  | 0.04 | > 10100 | > 1590
9 | CCc1cn([C@@H]2O[C@H](CO)[C@@H](F)[C@H]2O)c2ncnc(N)c12 | 40.3 | > 64 |  | 21.3 | > 64 | > 64 | < 1 | 20.5 | 2 | 2
10 | Nc1ncnc2c1c(Br)cn2[C@@H]1O[C@H](CO)[C@@H](F)[C@H]1O | 32 | 0.37 | 3 | 0.028 | 0.041 | 1.02 | 779 | 0.031 | 1150 | 
11 | N#Cc1cn([C@@H]2O[C@H](CO)[C@@H](F)[C@H]2O)c2ncnc(N)c12 | 1.32 | 2.03 | < 1 | 0.38 | 9.66 | 2 | < 1 | 10.5 | 3 | 
12 | Nc1ncnc2c1c(C(F)(F)F)cn2[C@@H]1O[C@H](CO)[C@@H](F)[C@H]1O | 7.01 | 27.3 | 1 | 2.06 | 3.17 | 32 |  | 2.02 | 3 | 3
13 | COc1ncnc2c1ncn2[C@@H]1O[C@H](CO)[C@@H](F)[C@H]1O | > 64 | > 64 |  | 35.2 | 30.1 | > 64 | > 2 | 33.5 | 2 | 2
14 | COc1nc(N)nc2c1c(Br)cn2[C@@H]1O[C@H](CO)[C@@H](F)[C@H]1O | > 64 | > 64 |  | > 64 | > 64 | > 64 |  | > 64 |  | 
15 | O=c1[nH]cnc2c1c(Cl)cn2[C@@H]1O[C@H](CO)[C@@H](F)[C@H]1O | > 64 | > 64 |  | > 64 | > 64 | > 64 |  | > 64 |  | 
16 | O=c1[nH]cnc2c1c(I)cn2[C@@H]1O[C@H](CO)[C@@H](F)[C@H]1O | > 64 | > 64 |  | > 64 | > 64 | > 64 |  | > 64 |  | 
17 | O=c1[nH]cnc2c1ncn2[C@@H]1O[C@H](CO)[C@@H](F)[C@H]1O | > 64 | > 64 |  | > 64 | 4.28 | > 64 | > 15 | > 64 |  | 
18 | Nc1ncnc2c1c(F)cn2[C@@H]1O[C@H](CO)[C@@H](F)[C@H]1O | 5.49 | 1.75 |  | 0.16 | 0.25 | 2 | 22 | 0.47 | 27 | 9
19 | Nc1nc(N)c2ncn([C@@H]3O[C@H](CO)[C@@H](F)[C@H]3O)c2n1 | > 64 | > 64 |  | > 64 | > 64 | > 64 |  | > 64 |  | 
20 | O=c1[nH]cnc2c1c(Br)cn2[C@@H]1O[C@H](CO)[C@@H](F)[C@H]1O | > 64 | > 64 |  | > 64 | > 64 | > 64 |  | > 64 |  | 
21 | Nc1nc2c(ccn2[C@@H]2O[C@H](CO)[C@@H](F)[C@H]2O)c(=O)[nH]1 | > 64 | > 64 |  | > 64 | > 64 | > 64 |  | > 64 |  | 
22 | O=c1[nH]cnc2c1ccn2[C@@H]1O[C@H](CO)[C@@H](F)[C@H]1O | > 64 | > 64 |  | > 64 | > 64 | > 64 |  | > 64 |  | 
23 | O=c1[nH]cnc2c1c(-c1ccccc1)cn2[C@@H]1O[C@H](CO)[C@@H](F)[C@H]1O | > 64 | > 64 |  | > 64 | > 64 | > 64 |  | > 64 |  | 
24 | Nc1ncnc2c1ncn2[C@@H]1O[C@H](CO)[C@@H](F)[C@H]1O | 4.92 | 27.5 | > 2 | 0.017 | 0.55 | > 32 | 9 | 0.032 | 296 | 154
25 | O=C(Cn1ccnc1[N+](=O)[O-])NCc1ccccc1 [BENZNIDAZOLE] |  |  |  |  | 2.02 |  |  |  |  | 
26 | CCCCCCCCCCCCCCCCOP(=O)([O-])OCC[N+](C)(C)C [MILTEFOSINE] |  | 7.47 |  |  |  |  |  |  |  | 
27 | Cc1ccc(C(=O)Nc2ccc(S(=O)(=O)O)c3cc(S(=O)(=O)O)cc(S(=O)(=O)O)c23)cc1NC(=O)c1cccc(NC(=O)Nc2cccc(C(=O)Nc3cc(C(=O)Nc4ccc(S(=O)(=O)O)c5cc(S(=O)(=O)O)cc(S(=O)(=O)O)c45)ccc3C)c2)c1 [SURAMIN] |  |  |  |  |  |  |  | 0.03 |  | 
